Results taken from ChEMBL document CHEMBL1914430, “Synthesis of some new 1,3,5-trisubstituted pyrazolines bearing benzene sulfonamide as anticancer and anti-inflammatory agents” (Bioorg Med Chem Lett, 2011).

Tests used:
Type in all cases: functional
SNB-19 = test: Anticancer activity against human SNB19 cells after 48 hrs; details: SNB-19, 48 h
Method in brief: (§1)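 NCI 60-line panel protocol with a 48 h incubation. Per line: GI50 = concentration giving 50% decrease in net cell growth; TGI = total growth inhibition; LC50 = net 50% loss of initial cells. When the level was not reached or was exceeded, the value is given as greater or less than the highest or lowest concentration tested.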

HCT-116 = test: Anticancer activity against human HCT116 cells after 48 hrs; details: HCT-116, 48 h
Method in brief: (§2)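 NCI Drug Evaluation Branch 60-cell-line screen across leukemia, melanoma, lung, colon, CNS, ovarian, renal, prostate and breast panels. The incubation period is 48 h. Parameters are derived from dose–response data: GI50 is the concentration giving 50% decrease in net growth, TGI is total growth inhibition, and LC50 is net 50% loss of initial cells. Values beyond the tested range are reported as greater or less than the maximum or minimum concentration.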

MDA-MB-231 = test: Anticancer activity against human MDA-MB-231 cells after 48 hrs; details: MDA-MB-231, 48 h; method in brief: as §2
OVCAR-8 = test: Anticancer activity against human OVCAR8 cells after 48 hrs; details: OVCAR-8, 48 h; method in brief: as §1
SK-MEL-5 = test: Anticancer activity against human SK-MEL-5 cells after 48 hrs; details: SK-MEL-5, 48 h; method in brief: as §1
[1] = Anticancer activity against human Hs 578T cells after 48 hrs; method in brief: as §2
MDA-MB-468 = test: Anticancer activity against human MDA-MB-468 cells after 48 hrs; details: MDA-MB-468, 48 h; method in brief: as §2
UO-31 = test: Anticancer activity against human UO31 cells after 48 hrs; details: UO-31, 48 h
Method in brief: (§3)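 NCI ~60 human tumour cell line panel with a 48 h incubation. GI50 is the concentration giving a 50% fall in net growth, TGI gives total growth inhibition, and LC50 gives a net 50% loss of initial cells. An effect not reached or exceeded is reported as greater or less than the highest or lowest concentration tested.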

ACHN = test: Anticancer activity against human ACHN cells after 48 hrs; method in brief: as §2
Malme-3M = test: Anticancer activity against human MALME-3M cells after 48 hrs; method in brief: as §2
HT-29 = test: Anticancer activity against human HT-29 cells after 48 hrs; details: HT-29, 48 h; method in brief: as §2
NCI-H522 = test: Anticancer activity against human NCI-H522 cells after 48 hrs; details: NCI-H522, 48 h; method in brief: as §1
OVCAR-5 = test: Anticancer activity against human OVCAR5 cells after 48 hrs; details: OVCAR-5, 48 h; method in brief: as §1
SF-295 = test: Anticancer activity against human SF295 cells after 48 hrs; details: SF-295, 48 h; method in brief: as §1
SN12C = test: Anticancer activity against human SN12C cells after 48 hrs; method in brief: as §1
CAKI-1 = test: Anticancer activity against human Caki1 cells after 48 hrs; details: CAKI-1, 48 h; method in brief: as §2
PC-3 = test: Anticancer activity against human PC3 cells after 48 hrs; details: PC-3, 48 h; method in brief: as §1
UACC-257 = test: Anticancer activity against human UACC257 cells after 48 hrs; details: UACC-257, 48 h; method in brief: as §3
M14 = test: Anticancer activity against human M14 cells after 48 hrs; details: M14, 48 h; method in brief: as §2
LOX IMVI = test: Anticancer activity against human LOXIMVI cells after 48 hrs; method in brief: as §2
DU-145 = test: Anticancer activity against human DU145 cells after 48 hrs; details: DU-145, 48 h; method in brief: as §2
HOP-92 = test: Anticancer activity against human HOP92 cells after 48 hrs; details: HOP-92, 48 h; method in brief: as §2
HL-60(TB) = test: Anticancer activity against human HL-60(TB) cells after 48 hrs; details: HL-60, 48 h
Method in brief: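 NCI 60-cell-line panel protocol: cells exposed to compound for 48 h. Initial one-dose screen at 10⁻⁵ M. GI50 = concentration giving 50% decrease in net cell growth. TGI = concentration giving total growth inhibition. LC50 = concentration giving net 50% loss of initial cells at the end of incubation. A value not reached or exceeded is reported as greater or less than the highest or lowest concentration tested.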

HOP-62 = test: Anticancer activity against human HOP62 cells after 48 hrs; details: HOP-62, 48 h; method in brief: as §2
SR = test: Anticancer activity against human SR cells after 48 hrs; method in brief: as §1
U-251 = test: Anticancer activity against human U251 cells after 48 hrs; details: U-251, 48 h; method in brief: as §3
BT-549 = test: Anticancer activity against human BT549 cells after 48 hrs; details: BT-549, 48 h; method in brief: as §2
RPMI-8226 = test: Anticancer activity against human RPMI8226 cells after 48 hrs; details: RPMI-8226, 48 h; method in brief: as §1
TK-10 = test: Anticancer activity against human TK10 cells after 48 hrs; details: TK-10, 48 h; method in brief: as §3
NCI-H322M = test: Anticancer activity against human NCI-H322M cells after 48 hrs; method in brief: as §1
[2] = read-out: LC50 (the source's name)

`Cc1cc(O)c(C2=NN(c3ccc(S(N)(=O)=O)cc3)C(/C=C/c3ccccc3)C2)cc1Cl` (stereo not given) showed a GI50 (SNB-19) of 7.84 µM, a TGI (SNB-19) of 19.9 µM and a CC50 (SNB-19; [2]) of 44.7 µM. The GI50 (HCT-116) was 2.4 µM, the TGI (HCT-116) was 14.6 µM and the CC50 (HCT-116; [2]) was 38.2 µM. The GI50 (MDA-MB-231) was 4.56 µM, the TGI (MDA-MB-231) was 16.3 µM and the CC50 (MDA-MB-231; [2]) was 40.8 µM. The GI50 (OVCAR-8) was 3.03 µM, the TGI (OVCAR-8) was 20.2 µM and the CC50 (OVCAR-8; [2]) was 91.7 µM. For the same compound, the GI50 (SK-MEL-5) was 4.23 µM, the LC50 (SK-MEL-5) was 40.5 µM and the TGI (SK-MEL-5) was 16.4 µM. It also gave a GI50 [1] of 12.3 µM, a TGI [1] of 49.7 µM and a CC50 [1, 2] greater than 100 µM. It also gave a GI50 (MDA-MB-468) of 3.94 µM, a TGI (MDA-MB-468) of 13.8 µM and a CC50 (MDA-MB-468; [2]) of 37.2 µM. The GI50 (UO-31) was 15.2 µM, the TGI (UO-31) was 34.9 µM and the CC50 (UO-31; [2]) was 79.9 µM. It also gave a GI50 (ACHN) of 5.27 µM, a TGI (ACHN) of 21.9 µM and a CC50 (ACHN; [2]) of 67.2 µM. For the same compound, the GI50 (Malme-3M) was 3.01 µM, the TGI (Malme-3M) was 17.4 µM and the CC50 (Malme-3M; [2]) was 51.9 µM. It also gave a GI50 (HT-29) of 3.73 µM, a TGI (HT-29) of 14.7 µM and a CC50 (HT-29; [2]) of 38.3 µM. For the same compound, the GI50 (NCI-H522) was 4.62 µM, the LC50 (concentration killing 50% of initial cells) (NCI-H522) was 61.8 µM and the TGI (NCI-H522) was 19.4 µM. It also gave a GI50 (OVCAR-5) of 3.18 µM, an LC50 (OVCAR-5) of 38.3 µM and a TGI (OVCAR-5) of 14.7 µM. It also gave a GI50 (SF-295) of 2.36 µM, an LC50 (concentration giving net 50% loss of initial cells) (SF-295) of 37.3 µM and a TGI (SF-295) of 11.9 µM. For the same compound, the GI50 (SN12C) was 11.1 µM, the LC50 (SN12C) was 59.4 µM and the TGI (SN12C) was 25.6 µM. For the same compound, the GI50 (CAKI-1) was 15.3 µM, the LC50 (concentration giving 50% net loss of initial cells) (CAKI-1) was greater than 100 µM and the TGI (CAKI-1) was 87.7 µM. For the same compound, the GI50 (PC-3) was 3.15 µM, the TGI (PC-3) was 11.5 µM and the CC50 (PC-3; [2]) was 34 µM. The GI50 (UACC-257) was 14.5 µM, the LC50 (UACC-257) was greater than 100 µM and the TGI (UACC-257) was 45.7 µM. It also gave a GI50 (M14) of 6.16 µM, a TGI (M14) of 19.3 µM and a CC50 (M14; [2]) of 44.2 µM. The GI50 (LOX IMVI) was 3.94 µM, the TGI (LOX IMVI) was 16.2 µM and the CC50 (LOX IMVI; [2]) was 40.3 µM. It also gave a GI50 (DU-145) of 14.1 µM, an LC50 (concentration causing net 50% loss of initial cells) (DU-145) greater than 100 µM and a TGI (DU-145) of 38.6 µM. It also gave a GI50 (HOP-92) of 2.36 µM, a TGI (HOP-92) of 8.48 µM and a CC50 (HOP-92; [2]) of 34 µM. The GI50 (HL-60(TB)) was 68.3 µM, the LC50 (HL-60(TB)) was greater than 100 µM and the TGI (HL-60(TB)) was 100 µM. It also gave a GI50 (HOP-62) of 3.94 µM, an LC50 (concentration for 50% net loss of initial cells) (HOP-62) of 37.5 µM and a TGI (HOP-62) of 14.1 µM. The GI50 (SR) was 12.7 µM, the LC50 (concentration killing 50% of initial cells) (SR) was 89.7 µM and the TGI (SR) was 33.8 µM. The GI50 (U-251) was 3.79 µM, the TGI (U-251) was 15.6 µM and the CC50 (U-251; [2]) was 39.5 µM. It also gave a GI50 (BT-549) of 6.12 µM, a TGI (BT-549) of 21.3 µM and a CC50 (BT-549; [2]) of 54.5 µM. For the same compound, the GI50 (RPMI-8226) was 4.95 µM, the LC50 (concentration for net 50% loss of initial cells) (RPMI-8226) was 0.575 µM and the TGI (RPMI-8226) was 20.6 µM. The GI50 (TK-10) was 14.8 µM, the LC50 (TK-10) was 60.7 µM and the TGI (TK-10) was 29.9 µM. The GI50 (NCI-H322M) was 5.73 µM, the LC50 (net 50% loss of initial cells) (NCI-H322M) was greater than 100 µM and the TGI (NCI-H322M) was 27.5 µM.
